The species named for data set [1] is Oryctolagus cuniculus. Put plainly: Percent inhibition of cyclooxygenase activity of compound at 10 uM concentration. In kind it is functional. The procedure, abridged:
(§1)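 Microsomes came from rabbit distal colon mucosa, homogenized in Tris pH 8.0, centrifuged, resuspended and recentrifuged, and used immediately. Microsomes were preincubated with test agent 10 min at 37 °C in Tris–HCl pH 8.0 containing 2 mM glutathione, 5 mM L-tryptophan and 1 µM haematin. Then 20 µM arachidonic acid with [1-14C] tracer was added and reacted 5 min at 37 °C. PGE2 was separated by HPLC, radioactivity counted by scintillation, and inhibition taken against paired controls.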

In data set [2] the test system is Rattus norvegicus. Put plainly: Percent of carageenam induced paw oedema inhibition in rat as a measure of anti-inflammatory activity at 40 mg/kg dose on peroral administration. In kind it is functional. The settings on record: route oral. In a few lines:
(§2)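 Albino rats (125–160 g), five per group, dosed orally at 20, 40 or 80 mg/kg. After 30 min, 0.2 mL of 1% carrageenan in 0.9% NaCl was injected subcutaneously into the plantar aponeurosis of the hind paw. Paw volume was read by water plethysmometer at injection and at 3 h. Inhibition = (1 − Gt/Gc) × 100 against a carrageenan-only control group of five rats.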

Data set [3] relates to Rattus norvegicus. Nature of the data set: Ulcerogenic activity was measured in fasting rat with ulcer on peroral administration of 400 mg/kg. The settings on record: route oral. The format is functional. The procedure, abridged: (§3)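 Rats (200–230 g), ten per group, fasted 24 h, given a single oral dose of 100, 200 or 400 mg/kg. Animals were killed 5 h after dosing. Stomach and small intestine were examined under a microscope for hyperaemia, epithelial shedding, petechiae, frank haemorrhage, and erosion or ulceration. Values are percent of animals showing hyperaemia or showing ulcer.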

For data set [4], the system named is Rattus norvegicus. Nature of the data set: Ulcerogenic activity was measured in fasting rat with ulcer on peroral administration of 100 mg/kg. The settings on record: route oral. In kind it is functional. In a few lines:
as §3

Data set [5] has as its system Rattus norvegicus. Put plainly: Ulcerogenic activity was measured in fasting rat with hyperaemia on peroral administration of 200 mg/kg. The settings on record: route oral. In kind it is functional. In a few lines:
as §3

Data set [6] in a line: Acute lethal dose of compound was determined in mice when administered perorally. In kind it is ADME. The settings on record: mouse, in vivo, po; read-out: ALD50. The procedure, abridged:
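Albino mice (25–30 g), groups of 10 per dose level, given test compound at several dose levels. Percent mortality in each group was recorded 24 h after dosing. The approximate 50% lethal dose (ALD50) was calculated by the Smith method.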

The species named for data set [7] is Rattus norvegicus. Put plainly: Effective dose of compound for anti-inflammatory activity. In kind it is functional.
The test system of data set [8] is Rattus norvegicus. Put plainly: Ulcerogenic activity was measured in fasting rat with hyperaemia on peroral administration of 100 mg/kg. The settings on record: route oral. The format is functional. The procedure, abridged:
as §3

In data set [9] the test system is Rattus norvegicus. Nature of the data set: Ulcerogenic activity was measured in fasting rat with hyperaemia on peroral administration of 400 mg/kg. The settings on record: route oral. The format is functional. In a few lines:
as §3

Data set [10] deals with Rattus norvegicus. Nature of the data set: Percent of carageenam induced paw oedema inhibition in rat as a measure of anti-inflammatory activity at 80 mg/kg dose on peroral administration. In kind it is functional. The settings on record: route oral. The procedure, abridged: as §2
Data set [11] deals with Rattus norvegicus. Nature of the data set: Ulcerogenic activity was measured in fasting rat with ulcer on peroral administration of 200 mg/kg. The settings on record: route oral. The format is functional. In a few lines:
as §3

In data set [12] the test system is Rattus norvegicus. Put plainly: Percent of carageenam induced paw oedema inhibition in rat as a measure of anti-inflammatory activity at 20 mg/kg dose on peroral administration. The format is functional. The settings on record: route oral. In a few lines:
as §2

For data set [13], the species on record is Oryctolagus cuniculus. Put plainly: Percent inhibition of cyclooxygenase activity of compound at 10 uM concentration; No inhibition. The format is functional. In a few lines: as §1

Molecules are shown by their SMILES. Activity calls are given as the source filed them. The rule behind the calls is not given here.

The term Inhibition denotes the percentage by which the read-out fell short of the control. A lower Inhibition goes with a weak effect. One may read the ED50 as the dose at which the effect has come halfway, by size or by number of responders. The low end stands for greater potency, the high end for weaker potency. For the compound `Cc1ccc(C(=O)c2cc(C(=O)c3ccccc3)cc(C)c2O)cc1`, the Inhibition in the data set listed under Oryctolagus cuniculus [1] was 40%. Also, the figures for the “Antiinflammatory Activity” value in the data set on Rattus norvegicus [2], in the data set on Rattus norvegicus [10] and in the data set on Rattus norvegicus [12] were 29.1%, 62.8% and 20.1%, respectively. Also, the Ulcerogenic activity in the data set with Rattus norvegicus [3] is on record as 40%; with Rattus norvegicus [4], 10%; with Rattus norvegicus [5] it was 90%; in the data set on Rattus norvegicus [8], 70%; with Rattus norvegicus [9], 100%; in the data set with Rattus norvegicus [11], 20%. Further, in [6], the LD50 is more than 1000 mg/kg. The ED50 in the data set listed under Rattus norvegicus [7] worked out at 62.5 mg/kg.

Consider `Cc1ccc(C(=O)c2cc(C)cc(C(=O)c3ccc(C)cc3)c2O)cc1`, for which the Inhibition in the data set filed under Oryctolagus cuniculus [1] is 87%. Moreover, the “Antiinflammatory Activity” value worked out at 45.4% in the data set with Rattus norvegicus [2], 77.1% in the data set on Rattus norvegicus [10] and 22.2% in the data set with Rattus norvegicus [12]. Besides, the Ulcerogenic activity in the data set on Rattus norvegicus [3] was found to be 40%; in the data set on Rattus norvegicus [4] it was 20%; in the data set with Rattus norvegicus [5], 70%; in the data set on Rattus norvegicus [8], 50%; in the data set on Rattus norvegicus [9], 100%; in the data set with Rattus norvegicus [11], 30%. In data set [6], the LD50 was more than 1000 mg/kg. Besides, the 50% effect level in the data set listed under Rattus norvegicus [7] (ED50) was put at a dose of 60.2 mg/kg.

In the case of `CCCCC1C(=O)N(c2ccccc2)N(c2ccccc2)C1=O` [PHENYLBUTAZONE], the Inhibition in the data set listed under Oryctolagus cuniculus [1] was found to be 89%. In addition, the results for the “Antiinflammatory Activity” value with Rattus norvegicus [2], with Rattus norvegicus [10] and with Rattus norvegicus [12] were 35.5%, 57.2% and 31.3%, respectively. Also, the Ulcerogenic activity with Rattus norvegicus [3] is listed as 90%; in the data set with Rattus norvegicus [4], 30%; in the data set with Rattus norvegicus [5] it was 60%; in the data set with Rattus norvegicus [8], 30%; in the data set with Rattus norvegicus [9] it was 90%; with Rattus norvegicus [11], 60%.

In turn, `Cc1ccccc1C(=O)c1cc(C)c(O)c(C(=O)c2ccccc2)c1` showed an Inhibition in the data set listed under Oryctolagus cuniculus [1] of 20%. Moreover, the figures for the “Antiinflammatory Activity” value with Rattus norvegicus [2], in the data set with Rattus norvegicus [10] and in the data set on Rattus norvegicus [12] were 29.5%, 55.3% and 14.1%, respectively. The Ulcerogenic activity in the data set with Rattus norvegicus [3] was 40%; in the data set with Rattus norvegicus [4], 10%; in the data set with Rattus norvegicus [5] it was 60%; in the data set with Rattus norvegicus [8] it was 40%; with Rattus norvegicus [9], 100%; with Rattus norvegicus [11], 20%. In addition, the LD50 in [6] was more than 1000 mg/kg. For the same compound, the ED50 in the data set listed under Rattus norvegicus [7] amounted to 78.3 mg/kg.

Regarding `CC(=O)Oc1ccccc1C(=O)O` [ASPIRIN], the Inhibition in the data set filed under Oryctolagus cuniculus [1] was found to be 99%. The “Antiinflammatory Activity” value was 35.5% with Rattus norvegicus [2], 59.6% with Rattus norvegicus [10] and 30.4% with Rattus norvegicus [12]. Besides, the Ulcerogenic activity in the data set with Rattus norvegicus [3] is given as 90%; in the data set with Rattus norvegicus [4], 80%; in the data set with Rattus norvegicus [5], 60%; in the data set on Rattus norvegicus [8] it was 30%; in the data set with Rattus norvegicus [9] it was 90%; in the data set on Rattus norvegicus [11] it was 90%. In the data set filed under Rattus norvegicus [7], this compound gave a 50% effective dose (ED50) of 98.3 mg/kg.

As to `Cc1cc(C(=O)c2ccccc2)c(O)c(C(=O)c2ccccc2)c1`, the “Antiinflammatory Activity” value with Rattus norvegicus [2] amounted to 22.2%; in the data set on Rattus norvegicus [10], 45.5%; in the data set on Rattus norvegicus [12] it was 13.7%. Also, in the data set filed under Oryctolagus cuniculus [13], the inhibition result was “inactive”. Also, the Ulcerogenic activity in the data set with Rattus norvegicus [3] was determined as 80%; with Rattus norvegicus [4], 40%; in the data set with Rattus norvegicus [5], 40%; with Rattus norvegicus [8] it was 20%; with Rattus norvegicus [9], 60%; in the data set with Rattus norvegicus [11], 50%. For the same compound, the LD50 in data set [6] was more than 1000 mg/kg. In addition, it took a dose of 77.5 mg/kg to reach the 50% effect level in the data set filed under Rattus norvegicus [7] (ED50).

`Cc1cc(C(=O)c2ccccc2C)c(O)c(C(=O)c2ccccc2C)c1`: in the data set filed under Oryctolagus cuniculus [1], the Inhibition stood at 70%. In addition, the “Antiinflammatory Activity” value in the data set on Rattus norvegicus [2] was found to be 33.2%; with Rattus norvegicus [10] it was 64.1%; with Rattus norvegicus [12], 16.6%. The Ulcerogenic activity worked out at 15% in the data set on Rattus norvegicus [3]; 5% in the data set on Rattus norvegicus [4]; 70% with Rattus norvegicus [5]; 50% in the data set with Rattus norvegicus [8]; 90% in the data set with Rattus norvegicus [9]; 10% in the data set with Rattus norvegicus [11]. Also, the LD50 in data set [6] is more than 1000 mg/kg. In addition, in the data set filed under Rattus norvegicus [7], the ED50 was determined as 77.2 mg/kg.

As to `Cc1cc(C(=O)c2cccc(Cl)c2)c(O)c(C(=O)c2cccc(Cl)c2)c1`, the “Antiinflammatory Activity” value was 48.2% in the data set with Rattus norvegicus [2], 94.1% in the data set on Rattus norvegicus [10] and 30.3% with Rattus norvegicus [12]. For the same compound, the inhibition result in the data set listed under Oryctolagus cuniculus [13] is “inactive”. Moreover, the Ulcerogenic activity is on record as 12% in the data set on Rattus norvegicus [3]; 10% in the data set on Rattus norvegicus [4]; 60% in the data set on Rattus norvegicus [5]; 30% with Rattus norvegicus [8]; 90% in the data set with Rattus norvegicus [9]; 20% with Rattus norvegicus [11]. The LD50 in data set [6] was more than 1000 mg/kg. It took a dose of 51.2 mg/kg to reach the 50% effect level in the data set filed under Rattus norvegicus [7] (ED50).

For the origin of these results see ChEMBL document CHEMBL1137995, “Synthesis of some newer analogues of substituted dibenzoyl phenol as potent anti-inflammatory agents” (Bioorg Med Chem Lett, 2004).
